Results taken from PubChem BioAssay AID588483 (Southern Research Specialized Biocontainment Screening …, 2011).
Where “and” joins values, the source holds several entries; their conditions need not be identical. Equal entries are not always repeated. Calls of active or inactive are those of the source.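 Rule for the calls: active = viability below 70% at any tested concentration, read as cytotoxicity; inactive = the rest.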

Key:
[1] = HEp-2 cell cytotoxicity, dose response, cytotoxicity control for RSV inhibitor project, synthesized compounds, set 14 (AID 588483); details: HEp-2 cell viability, luminescence (cytotoxicity counter-screen); at 150 µM (top of the series)
How it was run: (§1)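 Test system: uninfected HEp-2 human cells, no virus added. Input: 10,595 HEp-2 cells per well. Times: six-day compound exposure at 37 °C. Technique: ATP-based luminescence with CellTiter-Glo reagent. Measure: percent viability versus cell-control median, CC50 from four-parameter fit. Dosing: two-fold compound dilution series, 0.5% DMSO final. Replication: triplicate wells per compound concentration.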

[2] = system: HEp-2 cell viability, luminescence (cytotoxicity counter-screen); assay: as above
How it was run: as §1

Row | Structure (SMILES) | viability [1] | CC50 [2]
1 | O=C(O)c1ccc(Cn2c(=O)n(Cc3ccc(C(=O)NCC4COC4)cc3)c(=O)c3ccccc32)cc1 | 119% (inactive) and 107% (inactive) | 
2 | CN(C)c1ccc(Cn2c(=O)n(Cc3ccc(C(=O)NCC4COC4)cc3)c(=O)c3ccccc32)cc1 |  | 29.7 µM
